8 molecules from ChEMBL document CHEMBL1153511, “Synthesis and biological evaluation of sphingosine kinase substrates as sphingosine-1-phosphate receptor prodrugs” (2009) can be followed below.

Experiment [1] concerns Mus musculus. Description: Induction of S1P1-mediated lymphopenia in mouse assessed as lymphocyte depletion at 10 mg/kg, ip after 20 hrs. The format is functional. The following applies: route intraperitoneal. Put shortly:
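Mice received a single ip injection. Lymphocyte depletion from peripheral blood was assessed 20 h after dosing.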

For experiment [2], the target named is Sphingosine 1-phosphate receptor 1 (Homo sapiens) (UniProt P21453). The experiment in a line: Ratio of agonistic EC50 for S1P to compound for human S1P1 receptor by [35S]GTPgammaS binding assay. The format is functional. In short, it runs like this: (§1)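 The chemically phosphorylated compounds were tested as agonists at each individual S1P receptor. Agonist-stimulated binding of GTP[γ-35S] to membranes was measured. EC50 and Emax were normalized to those of S1P run in the same assay.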
Sequence of Sphingosine 1-phosphate receptor 1 (Homo sapiens) (P21453 whole entry): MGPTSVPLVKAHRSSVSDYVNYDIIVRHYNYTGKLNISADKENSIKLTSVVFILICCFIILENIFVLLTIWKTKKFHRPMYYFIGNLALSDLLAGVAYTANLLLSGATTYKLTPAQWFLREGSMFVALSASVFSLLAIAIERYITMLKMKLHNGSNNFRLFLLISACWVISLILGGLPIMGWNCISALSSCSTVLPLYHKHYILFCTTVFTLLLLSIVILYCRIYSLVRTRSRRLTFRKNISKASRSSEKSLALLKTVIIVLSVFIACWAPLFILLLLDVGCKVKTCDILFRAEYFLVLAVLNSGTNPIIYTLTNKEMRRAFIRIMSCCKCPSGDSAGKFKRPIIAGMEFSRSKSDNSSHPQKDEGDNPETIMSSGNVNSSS

The target is the same in experiment [3]. Description: Ratio of agonistic Emax for S1P to compound for human S1P1 receptor by [35S]GTPgammaS binding assay. It is filed as functional. In short, it runs like this: as §1
A general note: GTPγS is a poorly hydrolysed GTP analogue; its binding reports G protein activation.

Experiment [4] deals with Sphingosine 1-phosphate receptor 2 (Homo sapiens) (UniProt O95136). The experiment in a line: Ratio of agonistic EC50 for S1P to compound for human S1P2 receptor by [35S]GTPgammaS binding assay. It is filed as functional. In short, it runs like this: as §1
Sequence of Sphingosine 1-phosphate receptor 2 (Homo sapiens) (O95136 whole entry): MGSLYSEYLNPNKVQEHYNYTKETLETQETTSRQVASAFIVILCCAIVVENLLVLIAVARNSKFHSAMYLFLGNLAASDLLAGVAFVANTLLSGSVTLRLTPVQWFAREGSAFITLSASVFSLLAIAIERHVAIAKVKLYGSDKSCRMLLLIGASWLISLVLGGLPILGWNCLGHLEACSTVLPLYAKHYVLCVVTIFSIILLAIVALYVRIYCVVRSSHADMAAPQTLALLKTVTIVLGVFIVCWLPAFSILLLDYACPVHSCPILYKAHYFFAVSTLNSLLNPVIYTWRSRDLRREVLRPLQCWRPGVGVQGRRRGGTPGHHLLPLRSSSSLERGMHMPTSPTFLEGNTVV
Experiment [5] has the same target. Description: Ratio of agonistic Emax for S1P to compound for human S1P2 receptor by [35S]GTPgammaS binding assay. The format is functional. In short, it runs like this:
as §1

Experiment [6] concerns the target Sphingosine 1-phosphate receptor 3 (Homo sapiens) (UniProt Q99500). The experiment in a line: Ratio of agonistic EC50 for S1P to compound for human S1P3 receptor by [35S]GTPgammaS binding assay. It is filed as functional. In short, it runs like this: as §1
Experiment [7] shares this target. The experiment in a line: Ratio of agonistic Emax for S1P to compound for human S1P3 receptor by [35S]GTPgammaS binding assay. It is filed as functional. In short, it runs like this: as §1
Experiment [8] deals with T1, Sphingosine 1-phosphate receptor 4 (Homo sapiens) (UniProt O95977).
T1 sequence (whole entry): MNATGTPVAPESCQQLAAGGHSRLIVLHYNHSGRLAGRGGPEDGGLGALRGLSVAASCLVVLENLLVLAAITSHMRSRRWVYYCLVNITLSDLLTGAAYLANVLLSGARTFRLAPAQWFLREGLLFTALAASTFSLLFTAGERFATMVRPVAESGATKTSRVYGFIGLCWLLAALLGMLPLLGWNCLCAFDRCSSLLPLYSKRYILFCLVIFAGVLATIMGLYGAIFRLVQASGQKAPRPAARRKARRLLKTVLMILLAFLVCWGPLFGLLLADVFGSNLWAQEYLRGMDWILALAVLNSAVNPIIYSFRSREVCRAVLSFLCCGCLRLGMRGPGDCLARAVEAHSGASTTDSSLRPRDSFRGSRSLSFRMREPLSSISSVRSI
Description: Ratio of agonistic EC50 for S1P to compound for human S1P4 receptor by [35S]GTPgammaS binding assay. The format is functional. In short, it runs like this:
as §1

Experiment [9] concerns the target T1, Sphingosine 1-phosphate receptor 4 (Homo sapiens). Description: Ratio of agonistic Emax for S1P to compound for human S1P4 receptor by [35S]GTPgammaS binding assay. It is filed as functional. In short, it runs like this: as §1
For experiment [10], the target named is Sphingosine 1-phosphate receptor 5 (Homo sapiens) (UniProt Q9H228). Description: Ratio of agonistic EC50 for S1P to compound for human S1P5 receptor by [35S]GTPgammaS binding assay. The format is functional. Put shortly: as §1
Sequence of Sphingosine 1-phosphate receptor 5 (Homo sapiens) (Q9H228 whole entry): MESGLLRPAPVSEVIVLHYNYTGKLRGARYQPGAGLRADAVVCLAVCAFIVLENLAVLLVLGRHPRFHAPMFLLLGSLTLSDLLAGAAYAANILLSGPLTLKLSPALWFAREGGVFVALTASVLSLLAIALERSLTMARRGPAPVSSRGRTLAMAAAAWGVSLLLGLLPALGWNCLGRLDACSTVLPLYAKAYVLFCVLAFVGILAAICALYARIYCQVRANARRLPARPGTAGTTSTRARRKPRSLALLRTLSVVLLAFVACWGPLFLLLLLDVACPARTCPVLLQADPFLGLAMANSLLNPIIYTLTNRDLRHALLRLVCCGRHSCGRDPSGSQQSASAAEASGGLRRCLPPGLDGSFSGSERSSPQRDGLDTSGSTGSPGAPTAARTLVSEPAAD
For experiment [11] the target is unchanged. Description: Ratio of agonistic Emax for S1P to compound for human S1P5 receptor by [35S]GTPgammaS binding assay. It is filed as functional. In short, it runs like this:
as §1

In experiment [12] the target is Sphingosine kinase 1 (Homo sapiens) (UniProt Q9NYA1). Description: Activity at human SPHK1 at 100 uM.
Sequence of Sphingosine kinase 1 (Homo sapiens) (Q9NYA1 whole entry): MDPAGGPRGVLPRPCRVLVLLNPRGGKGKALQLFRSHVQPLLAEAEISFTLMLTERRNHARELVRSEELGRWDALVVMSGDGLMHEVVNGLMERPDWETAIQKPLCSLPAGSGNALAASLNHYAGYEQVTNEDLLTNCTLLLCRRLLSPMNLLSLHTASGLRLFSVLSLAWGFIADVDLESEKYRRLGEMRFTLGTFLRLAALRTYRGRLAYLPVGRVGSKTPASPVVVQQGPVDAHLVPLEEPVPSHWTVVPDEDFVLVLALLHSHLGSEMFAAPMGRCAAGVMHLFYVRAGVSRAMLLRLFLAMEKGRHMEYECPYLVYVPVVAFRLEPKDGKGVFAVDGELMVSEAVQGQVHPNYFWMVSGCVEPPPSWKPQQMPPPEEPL
Experiment [13] deals with T2, Sphingosine kinase 2 (Homo sapiens) (UniProt Q9NRA0).
T2 sequence (whole entry): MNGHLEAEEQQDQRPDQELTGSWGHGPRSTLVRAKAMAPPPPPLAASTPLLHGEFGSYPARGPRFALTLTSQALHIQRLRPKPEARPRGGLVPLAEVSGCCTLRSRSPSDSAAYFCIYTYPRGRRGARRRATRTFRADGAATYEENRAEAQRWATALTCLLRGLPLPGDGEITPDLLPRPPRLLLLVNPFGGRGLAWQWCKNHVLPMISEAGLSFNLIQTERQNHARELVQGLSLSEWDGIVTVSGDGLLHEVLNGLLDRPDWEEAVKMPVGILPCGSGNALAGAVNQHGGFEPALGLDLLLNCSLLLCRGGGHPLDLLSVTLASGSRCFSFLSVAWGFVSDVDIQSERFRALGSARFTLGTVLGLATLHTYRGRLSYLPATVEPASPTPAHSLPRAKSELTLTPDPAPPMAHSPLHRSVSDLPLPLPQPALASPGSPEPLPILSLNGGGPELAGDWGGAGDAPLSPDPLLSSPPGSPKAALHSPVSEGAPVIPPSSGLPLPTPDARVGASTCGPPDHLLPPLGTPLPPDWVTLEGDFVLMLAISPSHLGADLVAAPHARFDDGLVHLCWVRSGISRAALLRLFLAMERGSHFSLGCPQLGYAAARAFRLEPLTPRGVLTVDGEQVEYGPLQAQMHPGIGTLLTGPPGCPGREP
Description: Activity at human SPHK2 at 15 uM.

For experiment [14], the target named is T2, Sphingosine kinase 2 (Homo sapiens). Description: Activity at human SPHK2 at 100 uM.

Activity calls are given as the source filed them. No cut-off for these calls is given here.

Sequence of Sphingosine 1-phosphate receptor 3 (Homo sapiens) (Q99500 whole entry): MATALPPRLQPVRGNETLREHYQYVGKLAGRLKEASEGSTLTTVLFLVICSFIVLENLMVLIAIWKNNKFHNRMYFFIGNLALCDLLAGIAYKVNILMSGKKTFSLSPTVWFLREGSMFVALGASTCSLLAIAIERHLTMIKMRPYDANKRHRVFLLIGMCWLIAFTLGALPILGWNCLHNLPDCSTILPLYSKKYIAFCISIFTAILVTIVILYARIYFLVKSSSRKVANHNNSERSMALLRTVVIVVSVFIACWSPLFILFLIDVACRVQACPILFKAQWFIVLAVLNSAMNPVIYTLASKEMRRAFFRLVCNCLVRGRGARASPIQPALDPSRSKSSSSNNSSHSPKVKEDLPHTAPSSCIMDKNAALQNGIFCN

Regarding `CCCCCCCCc1ccc(-c2cnc([C@@](C)(N)COP(=O)(O)O)[nH]2)cc1.O=C(O)C(F)(F)F.O=C(O)C(F)(F)F`, in [1], the Activity was found to be 75%. Moreover, the Ratio EC50 was determined as 1.09 in [2], 50.8 in experiment [6], 0.59 in experiment [8] and 3.62 in experiment [10]. Further, the Ratio in experiment [3] stood at 0.87; in experiment [5], 0; in experiment [7] it was 0.65; in experiment [9], 0.93; in experiment [11] it was 0.83. The “Ratio EC50” value in experiment [4] was “inactive”.
On to `CCCCCCCCc1ccc(-c2nc(C(C)(N)COP(=O)(O)O)no2)cc1` (centres undefined), for which the Ratio EC50 in experiment [2] was found to be 2.5; in [10], 21.6. The Ratio came out at 1 in experiment [3], 0 in experiment [5] and 1 in experiment [11].
Take `CCCCCCCCc1ccc(-c2nc(C(C)(N)CO)no2)cc1` (centres undefined): the outcome in [12] was Active.
`CCCCCCCCc1ccc(-c2noc(C(C)(N)COP(=O)(O)O)n2)cc1` (racemic): the Ratio EC50 in experiment [2] was determined as 24.4; in [6], 23; in experiment [8], 0.52; in experiment [10], 4.35. Moreover, the Ratio in [3] came out at 0.89; in [5], 0; in experiment [7], 0.51; in experiment [9], 0.81; in experiment [11] it was 0.73. In addition, the “Ratio EC50” value in [4] is “inactive”.
On to `CCCCCCCCc1ccc(-c2coc(C(C)(N)COP(=O)(O)O)n2)cc1` (centres undefined), for which the values for the Ratio EC50 in [2], in [6] and in experiment [10] were 4.28, 52.5 and 24.1, respectively. Moreover, the Ratio turned out to be 0.8 in [3], 0 in [5], 1 in experiment [7] and 0.6 in experiment [11].
For the molecule `CCCCCCCCc1ccc(-c2cnc([C@@](C)(N)CO)[nH]2)cc1`, the Activity in [13] was 20%; in experiment [1] it was 75%.
On to `CCCCCCCCc1ccc(-c2cnc([C@](C)(N)CO)[nH]2)cc1`, for which the outcome in experiment [14] was inactive. Also, the Activity in experiment [1] stood at 75%.
On to `CCCCCCCCc1ccc(-c2cnc([C@](C)(N)COP(=O)(O)O)[nH]2)cc1.O=C(O)C(F)(F)F.O=C(O)C(F)(F)F`, for which the Activity in experiment [1] is recorded as 75%. For the same molecule, the Ratio EC50 is 8.09 in experiment [2], 1000 in experiment [6], 4.13 in experiment [8] and 16.1 in [10]. In addition, the Ratio in experiment [3] was 0.92; in experiment [5], 0; in [7], 0.61; in experiment [9], 1.19; in [11], 0.83. Besides, the “Ratio EC50” value in experiment [4] was “inactive”.
